Measurements published in ChEMBL document CHEMBL1123026, “Preparation and antiarthritic and analgesic activity of 4,5-diaryl-2-(substituted thio)-1H-imidazoles and their sulfoxides and sulfones” (1985).

What was measured:
Format in all cases: functional
Mus musculus [1] = assay: Effective dose by mouse phenyl-p-benzoquinone writhing (PQW)assay after peroral administration; activity value ranges from (0.68-2.89); settings: po
Mus musculus [2] = assay: Effective dose by mouse phenyl-p-benzoquinone writhing (PQW)assay after peroral administration; activity value ranges from (3.2-12.3); settings: po
Outline: (§1)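 Fasted (17-21 h) female white mice, 5-20 per double-blind test, dosed orally with compound suspended in 1% methylcellulose. 0.20 mL aqueous 0.01% phenyl-p-benzoquinone given i.p. 6 min before a 10-min observation for stretching/writhing. ED50 (dose protecting 50% of mice) calculated by the moving-average method.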

Mus musculus [3] = assay: Effective dose by mouse phenyl-p-benzoquinone writhing (PQW)assay after peroral administration; activity value ranges from (20.2-79.4); settings: po; outline: as §1
Rattus norvegicus [4] = assay: Effective dose determined against rat adjuvant arthritis after peroral administration; settings: po
Outline: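 Male Lewis rats (130-150 g) given 0.1 mL Mycobacterium butyricum adjuvant (5 mg/mL in mineral oil) s.c. into the right hind paw; arthritis developed for 2 weeks. Groups of 10 matched for severity were dosed orally by gavage in PVA-acacia vehicle (10 mL/kg) for 7 days. Uninjected left paw volume was measured the day after the last dose. Percent decrease was calculated vs arthritic and nonarthritic controls. ED50 was read from a visually fitted semilog dose-response line.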

Mus musculus [5] = assay: Effective dose by mouse phenyl-p-benzoquinone writhing (PQW)assay after peroral administration; activity value ranges from (20.0-101.0); settings: po; outline: as §1
Mus musculus [6] = assay: Effective dose by mouse phenyl-p-benzoquinone writhing (PQW)assay after peroral administration; activity value ranges from (0.23-1.22); settings: po
Mus musculus [7] = assay: Effective dose by mouse phenyl-p-benzoquinone writhing (PQW)assay after peroral administration; activity value ranges from (10.2-45.9); settings: po; outline: as §1
Rattus norvegicus [8] = assay: Decrease in rat paw volume was evaluated at dose 100 mg/kg
Outline: (§2)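 Male Lewis rats (130-150 g) got 0.1 mL adjuvant (heat-killed Mycobacterium butyricum, 5 mg/mL in mineral oil) subplantar in the right hind paw and were left 2 weeks. Groups of 10 matched for severity were dosed orally by gavage (PVA-acacia vehicle, 10 mL/kg) for 7 days. Uninjected left hind paw volume was read the next day. % decrease = (arthritic control − treated)/(arthritic − nonarthritic control) × 100; Student's t-test.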

Mus musculus [9] = assay: Effective dose determined by mouse phenyl-p-benzoquinone writhing (PQW) assay after peroral administration; settings: po; outline: as §1
Rattus norvegicus [10] = assay: Decrease in paw volume by the effect of compound at a dose 100 mg/kg; outline: as §2
Mus musculus [11] = assay: Effective dose by mouse phenyl-p-benzoquinone writhing (PQW)assay after peroral administration; activity value ranges from (2.5 - 8.9); settings: po; outline: as §1
Mus musculus [12] = assay: Effective dose by mouse phenyl-p-benzoquinone writhing (PQW)assay after peroral administration; activity value ranges from (0.07-0.50); settings: po
Mus musculus [13] = assay: Effective dose by mouse phenyl-p-benzoquinone writhing (PQW)assay after peroral administration; activity value ranges from (38.0-118.0); settings: po; outline: as §1
Mus musculus [14] = assay: Effective dose by mouse phenyl-p-benzoquinone writhing (PQW)assay after peroral administration; 11.4-59.4; settings: po
Mus musculus [15] = assay: Effective dose by mouse phenyl-p-benzoquinone writhing (PQW)assay after peroral administration; activity value ranges from (0.09 - 0.86); settings: po
Mus musculus [16] = assay: Effective dose by mouse phenyl-p-benzoquinone writhing (PQW)assay after peroral administration; activity value ranges from (7.7-33.2); settings: po; outline: as §1
Mus musculus [17] = assay: Effective dose by mouse phenyl-p-benzoquinone writhing (PQW)assay after peroral administration; 15.5-103; settings: po
Mus musculus [18] = assay: Effective dose by mouse phenyl-p-benzoquinone writhing (PQW)assay after peroral administration; activity value ranges from (20.0-81.0); settings: po; outline: as §1
Mus musculus [19] = assay: Effective dose by mouse phenyl-p-benzoquinone writhing (PQW)assay after peroral administration; activity value ranges from (15.0-77.0); settings: po; outline: as §1
Mus musculus [20] = assay: Effective dose by mouse phenyl-p-benzoquinone writhing (PQW)assay after peroral administration; 16.7-121.5; settings: po
Mus musculus [21] = assay: Effective dose by mouse phenyl-p-benzoquinone writhing (PQW)assay after peroral administration; activity value ranges from (4.9-8.7); settings: po; outline: as §1
Mus musculus [22] = assay: Effective dose by mouse phenyl-p-benzoquinone writhing (PQW)assay after peroral administration; activity value ranges from (16.2-99); settings: po; outline: as §1
Mus musculus [23] = assay: Effective dose by mouse phenyl-p-benzoquinone writhing (PQW)assay after peroral administration; activity value ranges from (0.37-1.52); settings: po
Rattus norvegicus [24] = assay: Decrease in paw volume by the effect of compound at a dose of 80 mg/kg; outline: as §2
Mus musculus [25] = assay: Effective dose by mouse phenyl-p-benzoquinone writhing (PQW)assay after peroral administration; activity value ranges from (4.8-25.4); settings: po; outline: as §1
Mus musculus [26] = assay: Effective dose by mouse phenyl-p-benzoquinone writhing (PQW)assay after peroral administration; 20.6-296.0; settings: po

O=S(=O)(c1nc(-c2ccc(F)cc2)c(-c2ccc(F)cc2)[nH]1)C(F)F
ED50 (Mus musculus [1]): 1.4 mg/kg

O=S(=O)(c1nc(-c2ccc(Cl)cc2)c(-c2ccc(F)cc2)[nH]1)C(F)(F)C(F)F
ED50 (Mus musculus [2]): 6.3 mg/kg

COc1ccccc1-c1nc(S(=O)(=O)C(F)(F)C(F)F)[nH]c1-c1ccccc1OC
ED50 (Mus musculus [3]): 40 mg/kg
ED50 (Rattus norvegicus [4]): > 9 mg/kg

O=S(=O)(c1nc(-c2ccc(Cl)cc2)c(-c2ccc(C(F)(F)F)cc2)[nH]1)C(F)(F)C(F)F
ED50 (Mus musculus [5]): 45 mg/kg

COc1ccc(-c2nc(S(=O)(=O)C(F)(F)CF)[nH]c2-c2ccc(OC)cc2)cc1
ED50 (Mus musculus [6]): 0.53 mg/kg

O=[N+]([O-])c1ccc(-c2[nH]c(S(=O)(=O)C(F)(F)C(F)F)nc2-c2ccc(F)cc2)cc1
ED50 (Mus musculus [7]): 21.6 mg/kg
ED50 (Rattus norvegicus [4]): 0.37 mg/kg

CSc1nc(-c2ccccc2)c(-c2ccccc2)[nH]1
Decrease (Rattus norvegicus [8]): 20%
ED50 (Mus musculus [9]): > 100 mg/kg

C[S+]([O-])c1nc(-c2ccccc2)c(-c2ccccc2)[nH]1 (centres undefined)
ED50 (Mus musculus [9]): > 100 mg/kg
Decrease (Rattus norvegicus [10]): 33%

[O-][S+](c1nc(-c2ccccc2)c(-c2ccccc2)[nH]1)C(F)(F)C(F)F (centres undefined)
ED50 (Mus musculus [11]): 4.7 mg/kg

O=S(=O)(c1nc(-c2ccc(F)cc2)c(-c2ccc(F)cc2)[nH]1)C(F)(F)F
ED50 (Mus musculus [12]): 0.19 mg/kg
ED50 (Rattus norvegicus [4]): 0.016 mg/kg

COc1cccc(-c2nc(S(=O)(=O)C(F)(F)C(F)F)[nH]c2-c2cccc(OC)c2)c1
ED50 (Mus musculus [13]): 67 mg/kg

C=CCSc1nc(-c2ccc(OC)cc2)c(-c2ccc(OC)cc2)[nH]1
ED50 (Mus musculus [14]): 26 mg/kg
ED50 (Rattus norvegicus [4]): 20 mg/kg

COc1ccc(-c2[nH]c(S(=O)(=O)C(F)(F)C(F)F)nc2-c2ccc(F)cc2)cc1
ED50 (Rattus norvegicus [4]): 1.7 mg/kg
ED50 (Mus musculus [15]): 0.28 mg/kg

O=S(=O)(c1nc(-c2ccc(Cl)c(Cl)c2)c(-c2ccccc2)[nH]1)C(F)(F)F
ED50 (Mus musculus [16]): 16 mg/kg
ED50 (Rattus norvegicus [4]): 0.35 mg/kg

CCCSc1nc(-c2ccc(OC)cc2)c(-c2ccc(OC)cc2)[nH]1
ED50 (Mus musculus [17]): 40 mg/kg

[O-][S+](c1nc(-c2ccc(F)cc2)c(-c2ccc(F)cc2)[nH]1)C(F)(F)F (centres undefined)
ED50 (Mus musculus [18]): 40 mg/kg
ED50 (Rattus norvegicus [4]): 0.06 mg/kg

COc1ccc(-c2nc([S+]([O-])CSC)[nH]c2-c2ccc(OC)cc2)cc1 (centres undefined)
ED50 (Mus musculus [19]): 34 mg/kg
ED50 (Rattus norvegicus [4]): 28 mg/kg

COc1ccc(-c2nc(SC(F)(F)C(F)F)[nH]c2-c2ccc(OC)cc2)cc1
ED50 (Mus musculus [20]): 45 mg/kg
ED50 (Rattus norvegicus [4]): 4.5 mg/kg

O=S(=O)(c1nc(-c2ccc(Cl)c(Cl)c2)c(-c2ccccc2)[nH]1)C(F)(F)C(F)F
ED50 (Mus musculus [21]): 6.5 mg/kg
ED50 (Rattus norvegicus [4]): 0.22 mg/kg

CCC[S+]([O-])c1nc(-c2ccc(OC)cc2)c(-c2ccc(OC)cc2)[nH]1 (centres undefined)
ED50 (Mus musculus [22]): 40 mg/kg
ED50 (Rattus norvegicus [4]): 15 mg/kg

O=S(=O)(c1nc(-c2ccccc2)c(-c2ccccc2)[nH]1)C(F)(F)F
ED50 (Mus musculus [23]): 0.75 mg/kg

COc1ccc(-c2nc(S(=O)(=O)CS(C)(=O)=O)[nH]c2-c2ccc(OC)cc2)cc1
Decrease (Rattus norvegicus [24]): 43%
ED50 (Mus musculus [9]): > 130 mg/kg

O=S(=O)(c1nc(-c2ccc(Cl)cc2)c(-c2ccc(Cl)cc2)[nH]1)C(F)(F)C(F)F
ED50 (Mus musculus [25]): 11 mg/kg
ED50 (Rattus norvegicus [4]): 0.18 mg/kg

FC(F)Sc1nc(-c2ccc(Cl)cc2)c(-c2ccc(Cl)cc2)[nH]1
ED50 (Mus musculus [26]): 78 mg/kg
